Assay results taken from ChEMBL document CHEMBL1212911, “Identification of potent and selective amidobipyridyl inhibitors of protein kinase D” (J Med Chem, 2010).

How the values were obtained:
[1] = AUC (0 to 8 hrs) in Sprague-Dawley rat at 5 mg/kg, po; format: ADME, organism-based; design: time < 8 hr, dose 5 mg/kg, route oral; settings: plasma
[2] = Half life in rats after 2 mg/kg intravenous dose; format: ADME, organism-based; design: dose 2 mg/kg, route intravenous; settings: Sprague-Dawley, rat, in vivo
Summary of the method: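 Rats dosed iv 2 mg/kg (n = 2) or po 5 mg/kg (n = 3) in 10% NMP, 10% Cremophor, 80% pH 4.63 buffer. PK parameters derived from iv dosing, reported as mean ± SD.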

[3] = biological target: Calcium/calmodulin-dependent protein kinase type 1D (Homo sapiens) (UniProt Q8IU85); assay: Inhibition of CaMK1delta; settings: concentration not given here
Summary of the method: (§1)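 Selectivity screen run externally (Invitrogen SelectScreen). Percent inhibition measured at 1 μM compound, mean of 2 measurements.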

[4] = biological target: Calcium/calmodulin-dependent protein kinase type II subunit delta (Homo sapiens) (UniProt Q13557); assay: Inhibition of human CaMK2delta; settings: concentration not given here; summary of the method: as §1
[5] = biological target: T1, Calcium/calmodulin-dependent protein kinase type IV (Homo sapiens) (UniProt Q16566); assay: Inhibition of human CaMK4; settings: concentration not given here; summary of the method: as §1
T1 sequence (whole entry): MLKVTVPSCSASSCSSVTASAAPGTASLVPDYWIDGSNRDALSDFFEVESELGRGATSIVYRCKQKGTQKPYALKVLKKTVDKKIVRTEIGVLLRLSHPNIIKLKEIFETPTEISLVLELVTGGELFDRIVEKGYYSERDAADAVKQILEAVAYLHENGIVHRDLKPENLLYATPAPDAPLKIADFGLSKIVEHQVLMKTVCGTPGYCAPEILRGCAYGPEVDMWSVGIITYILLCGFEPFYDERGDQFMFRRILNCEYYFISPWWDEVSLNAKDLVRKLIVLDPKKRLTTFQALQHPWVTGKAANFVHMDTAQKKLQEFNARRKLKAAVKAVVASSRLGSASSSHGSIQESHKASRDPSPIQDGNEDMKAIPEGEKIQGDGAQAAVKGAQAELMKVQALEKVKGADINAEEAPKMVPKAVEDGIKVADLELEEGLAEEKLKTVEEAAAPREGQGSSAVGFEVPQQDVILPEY

[6] = biological target: Serine/threonine-protein kinase MARK1 (Homo sapiens) (UniProt Q9P0L2); assay: Inhibition of human MARK1; settings: concentration not given here; summary of the method: as §1
[7] = biological target: Serine/threonine-protein kinase MARK2 (Homo sapiens) (UniProt Q7KZI7); assay: Inhibition of human MARK2; settings: concentration not given here; summary of the method: as §1
[8] = biological target: G protein-coupled receptor kinase 5 (Homo sapiens) (UniProt P34947); assay: Inhibition of human GRK5; settings: concentration not given here; summary of the method: as §1
[9] = biological target: Protein kinase C delta type (Homo sapiens) (UniProt Q05655); assay: Inhibition of human PKCdelta; settings: concentration not given here; summary of the method: as §1
[10] = biological target: T2, Protein kinase C epsilon type (Homo sapiens) (UniProt Q02156); assay: Inhibition of PKCepsilon; settings: concentration not given here
T2 sequence (whole entry): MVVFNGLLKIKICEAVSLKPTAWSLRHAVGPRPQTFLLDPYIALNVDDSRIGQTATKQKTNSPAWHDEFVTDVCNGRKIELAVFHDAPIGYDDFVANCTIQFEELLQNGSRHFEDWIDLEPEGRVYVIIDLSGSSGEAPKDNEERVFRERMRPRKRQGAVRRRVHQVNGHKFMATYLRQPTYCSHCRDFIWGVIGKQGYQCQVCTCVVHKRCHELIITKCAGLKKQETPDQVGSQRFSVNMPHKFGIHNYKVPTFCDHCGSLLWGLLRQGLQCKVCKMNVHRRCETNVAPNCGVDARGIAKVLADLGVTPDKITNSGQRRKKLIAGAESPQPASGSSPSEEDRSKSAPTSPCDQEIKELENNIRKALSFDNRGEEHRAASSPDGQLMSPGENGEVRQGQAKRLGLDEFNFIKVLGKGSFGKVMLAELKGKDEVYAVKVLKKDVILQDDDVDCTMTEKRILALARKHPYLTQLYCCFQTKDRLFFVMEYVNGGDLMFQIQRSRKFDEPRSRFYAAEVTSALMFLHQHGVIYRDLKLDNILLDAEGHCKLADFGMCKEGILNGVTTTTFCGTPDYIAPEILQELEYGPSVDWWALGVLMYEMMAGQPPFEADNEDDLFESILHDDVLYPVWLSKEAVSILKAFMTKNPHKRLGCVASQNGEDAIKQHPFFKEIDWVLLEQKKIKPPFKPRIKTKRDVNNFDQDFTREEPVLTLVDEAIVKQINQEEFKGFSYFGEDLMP

[11] = biological target: T3, Serine/threonine-protein kinase D1 (Homo sapiens, UniProt Q15139); assay: Inhibition of PKD1 by TR-FRET assay
T3 sequence (Q15139 whole entry): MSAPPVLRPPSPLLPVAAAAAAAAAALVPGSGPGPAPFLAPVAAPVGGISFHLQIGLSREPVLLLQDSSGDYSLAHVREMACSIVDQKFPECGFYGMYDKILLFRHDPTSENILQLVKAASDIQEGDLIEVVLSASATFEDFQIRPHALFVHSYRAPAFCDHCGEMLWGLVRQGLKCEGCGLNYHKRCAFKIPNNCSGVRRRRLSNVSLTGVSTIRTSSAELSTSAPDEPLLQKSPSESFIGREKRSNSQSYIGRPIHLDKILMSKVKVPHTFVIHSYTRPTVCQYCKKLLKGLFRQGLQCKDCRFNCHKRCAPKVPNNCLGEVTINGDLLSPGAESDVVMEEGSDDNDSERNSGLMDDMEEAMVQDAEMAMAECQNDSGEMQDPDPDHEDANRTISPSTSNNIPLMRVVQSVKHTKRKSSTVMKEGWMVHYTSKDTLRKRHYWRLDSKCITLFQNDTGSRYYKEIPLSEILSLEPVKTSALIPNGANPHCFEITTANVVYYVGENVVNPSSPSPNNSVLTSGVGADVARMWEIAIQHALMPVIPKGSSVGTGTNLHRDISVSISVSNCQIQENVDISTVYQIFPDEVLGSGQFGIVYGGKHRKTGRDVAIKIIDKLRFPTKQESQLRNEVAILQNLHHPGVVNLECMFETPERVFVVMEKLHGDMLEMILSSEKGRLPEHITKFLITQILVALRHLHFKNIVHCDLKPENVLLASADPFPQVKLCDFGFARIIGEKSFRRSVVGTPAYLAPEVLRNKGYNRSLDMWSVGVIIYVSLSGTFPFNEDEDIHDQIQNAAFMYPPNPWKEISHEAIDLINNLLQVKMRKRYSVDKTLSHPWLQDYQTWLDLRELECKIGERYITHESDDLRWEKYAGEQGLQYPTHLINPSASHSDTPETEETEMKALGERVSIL
Summary of the method: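 Full-length wild-type PKD1 expressed and purified from Sf9 cells, 0.2 μg/mL, in 35 mM Tris-HCl pH 7.5, 5 mM MgCl2, 0.02% Tween-20, 20 μM ATP, 1 mM DTT. Reaction started with 2 μM biotinylated syntide-2 and run 50 min at room temperature. Stopped with EDTA plus europium anti-rabbit IgG, anti-phospho-syntide-2 antibody and streptavidin-APC. LANCE TR-FRET 665/615 ratio read after 1 h. 11-point curves in triplicate gave IC50.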

[12] = biological target: T3, Serine/threonine-protein kinase D1; assay: Inhibition of PKD1 assessed as inhibition of HDAC5 neuclear export
Summary of the method: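 Neonatal rat ventricular myocytes infected with adenovirus encoding GFP-HDAC5 and plated on gelatin-coated wells. Cells exposed to compound and stimulated with PGF2α for 2 h, then fixed. Cytoplasmic versus nuclear GFP intensity quantified by high-content imaging.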

[13] = biological target: T4, Serine/threonine-protein kinase D2 (Homo sapiens, UniProt Q9BZL6); assay: Inhibition of PKD2 by TR-FRET assay
T4 sequence (Q9BZL6 whole entry): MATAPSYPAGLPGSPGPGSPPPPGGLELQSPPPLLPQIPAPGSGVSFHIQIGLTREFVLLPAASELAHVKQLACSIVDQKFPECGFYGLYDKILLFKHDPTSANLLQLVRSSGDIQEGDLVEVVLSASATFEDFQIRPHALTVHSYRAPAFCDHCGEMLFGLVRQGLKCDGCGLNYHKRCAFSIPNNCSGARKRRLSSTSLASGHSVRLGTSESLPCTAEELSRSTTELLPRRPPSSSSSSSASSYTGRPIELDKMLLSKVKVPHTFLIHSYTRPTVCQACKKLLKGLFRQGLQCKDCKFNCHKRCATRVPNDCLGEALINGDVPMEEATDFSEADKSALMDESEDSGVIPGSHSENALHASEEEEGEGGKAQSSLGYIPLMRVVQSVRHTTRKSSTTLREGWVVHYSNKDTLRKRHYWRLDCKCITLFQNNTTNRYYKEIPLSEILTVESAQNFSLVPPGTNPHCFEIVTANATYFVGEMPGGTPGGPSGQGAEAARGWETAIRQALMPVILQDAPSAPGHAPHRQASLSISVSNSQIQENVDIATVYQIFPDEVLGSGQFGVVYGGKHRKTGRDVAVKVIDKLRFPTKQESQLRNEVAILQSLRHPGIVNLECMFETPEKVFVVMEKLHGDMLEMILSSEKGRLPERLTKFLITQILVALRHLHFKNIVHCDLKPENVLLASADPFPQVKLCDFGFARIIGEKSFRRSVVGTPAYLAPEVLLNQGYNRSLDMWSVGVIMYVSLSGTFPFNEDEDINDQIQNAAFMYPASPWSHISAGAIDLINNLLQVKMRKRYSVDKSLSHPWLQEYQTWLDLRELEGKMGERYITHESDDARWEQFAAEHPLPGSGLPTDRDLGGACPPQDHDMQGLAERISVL

Caco-2 = assay: Ratio of permeability from basolateral to apical side to apical to basolateral side in human Caco-2 cells; format: ADME, cell-based

Chain of Calcium/calmodulin-dependent protein kinase type 1D (Homo sapiens) (Q8IU85 whole entry, looked up): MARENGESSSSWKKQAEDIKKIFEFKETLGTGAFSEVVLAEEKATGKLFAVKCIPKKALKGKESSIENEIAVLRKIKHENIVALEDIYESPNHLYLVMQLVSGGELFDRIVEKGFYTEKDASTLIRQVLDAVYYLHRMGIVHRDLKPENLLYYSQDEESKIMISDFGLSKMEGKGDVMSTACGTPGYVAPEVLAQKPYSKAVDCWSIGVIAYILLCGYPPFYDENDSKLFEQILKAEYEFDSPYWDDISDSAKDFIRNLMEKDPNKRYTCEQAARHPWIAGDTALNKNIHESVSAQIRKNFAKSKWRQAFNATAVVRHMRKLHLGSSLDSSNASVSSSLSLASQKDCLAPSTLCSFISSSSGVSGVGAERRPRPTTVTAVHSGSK
Chain of Calcium/calmodulin-dependent protein kinase type II subunit delta (Homo sapiens) (Q13557 whole entry): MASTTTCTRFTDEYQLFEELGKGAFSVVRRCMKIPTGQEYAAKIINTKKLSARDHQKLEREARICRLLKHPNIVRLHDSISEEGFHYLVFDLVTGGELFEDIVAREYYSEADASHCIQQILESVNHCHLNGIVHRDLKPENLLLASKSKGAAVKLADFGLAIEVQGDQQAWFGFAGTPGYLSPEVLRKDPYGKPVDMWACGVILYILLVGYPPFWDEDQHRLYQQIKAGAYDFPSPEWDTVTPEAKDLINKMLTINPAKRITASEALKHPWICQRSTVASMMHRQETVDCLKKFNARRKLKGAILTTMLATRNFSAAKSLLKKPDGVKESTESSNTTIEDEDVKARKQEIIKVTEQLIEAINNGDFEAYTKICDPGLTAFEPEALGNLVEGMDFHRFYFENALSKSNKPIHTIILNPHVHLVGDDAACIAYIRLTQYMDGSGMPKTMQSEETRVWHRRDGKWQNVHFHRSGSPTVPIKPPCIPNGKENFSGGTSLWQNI
Chain of G protein-coupled receptor kinase 5 (Homo sapiens) (P34947 whole entry, looked up): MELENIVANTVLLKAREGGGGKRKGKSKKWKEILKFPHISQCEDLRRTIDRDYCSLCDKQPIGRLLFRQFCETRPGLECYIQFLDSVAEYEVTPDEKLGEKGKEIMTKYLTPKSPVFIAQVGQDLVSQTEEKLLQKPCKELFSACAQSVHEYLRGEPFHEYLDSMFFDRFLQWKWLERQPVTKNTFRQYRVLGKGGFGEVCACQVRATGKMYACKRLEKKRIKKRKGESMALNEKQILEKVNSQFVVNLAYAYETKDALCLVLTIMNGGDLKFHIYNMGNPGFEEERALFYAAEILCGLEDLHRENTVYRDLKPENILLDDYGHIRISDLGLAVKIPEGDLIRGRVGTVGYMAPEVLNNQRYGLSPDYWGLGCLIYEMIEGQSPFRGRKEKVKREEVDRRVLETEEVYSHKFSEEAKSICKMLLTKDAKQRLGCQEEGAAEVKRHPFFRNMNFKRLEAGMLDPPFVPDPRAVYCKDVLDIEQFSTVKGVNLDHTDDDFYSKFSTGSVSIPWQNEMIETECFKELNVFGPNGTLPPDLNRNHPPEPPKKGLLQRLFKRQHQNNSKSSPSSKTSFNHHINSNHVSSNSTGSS
Chain of Serine/threonine-protein kinase MARK1 (Homo sapiens) (Q9P0L2 whole entry, looked up): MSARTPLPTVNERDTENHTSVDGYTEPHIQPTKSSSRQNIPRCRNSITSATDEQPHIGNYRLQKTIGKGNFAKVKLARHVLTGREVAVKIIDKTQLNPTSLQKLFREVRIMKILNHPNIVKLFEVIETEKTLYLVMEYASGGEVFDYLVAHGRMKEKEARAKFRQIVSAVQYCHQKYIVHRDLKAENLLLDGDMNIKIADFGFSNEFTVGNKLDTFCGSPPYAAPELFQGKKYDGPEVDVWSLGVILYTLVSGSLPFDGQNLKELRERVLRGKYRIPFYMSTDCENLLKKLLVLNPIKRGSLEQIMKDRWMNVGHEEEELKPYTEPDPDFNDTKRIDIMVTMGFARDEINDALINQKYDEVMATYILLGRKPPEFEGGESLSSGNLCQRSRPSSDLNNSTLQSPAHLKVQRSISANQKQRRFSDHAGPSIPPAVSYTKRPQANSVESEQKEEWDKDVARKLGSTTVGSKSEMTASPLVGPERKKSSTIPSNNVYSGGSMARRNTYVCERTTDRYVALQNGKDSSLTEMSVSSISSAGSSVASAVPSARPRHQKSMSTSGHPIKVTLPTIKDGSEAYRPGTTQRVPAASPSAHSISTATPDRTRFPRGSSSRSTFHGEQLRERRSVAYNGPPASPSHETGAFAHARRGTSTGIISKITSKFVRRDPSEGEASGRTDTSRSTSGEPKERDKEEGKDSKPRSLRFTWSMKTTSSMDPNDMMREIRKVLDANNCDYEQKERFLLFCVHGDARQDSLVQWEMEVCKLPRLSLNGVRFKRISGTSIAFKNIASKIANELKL
Chain of Serine/threonine-protein kinase MARK2 (Homo sapiens) (Q7KZI7 whole entry): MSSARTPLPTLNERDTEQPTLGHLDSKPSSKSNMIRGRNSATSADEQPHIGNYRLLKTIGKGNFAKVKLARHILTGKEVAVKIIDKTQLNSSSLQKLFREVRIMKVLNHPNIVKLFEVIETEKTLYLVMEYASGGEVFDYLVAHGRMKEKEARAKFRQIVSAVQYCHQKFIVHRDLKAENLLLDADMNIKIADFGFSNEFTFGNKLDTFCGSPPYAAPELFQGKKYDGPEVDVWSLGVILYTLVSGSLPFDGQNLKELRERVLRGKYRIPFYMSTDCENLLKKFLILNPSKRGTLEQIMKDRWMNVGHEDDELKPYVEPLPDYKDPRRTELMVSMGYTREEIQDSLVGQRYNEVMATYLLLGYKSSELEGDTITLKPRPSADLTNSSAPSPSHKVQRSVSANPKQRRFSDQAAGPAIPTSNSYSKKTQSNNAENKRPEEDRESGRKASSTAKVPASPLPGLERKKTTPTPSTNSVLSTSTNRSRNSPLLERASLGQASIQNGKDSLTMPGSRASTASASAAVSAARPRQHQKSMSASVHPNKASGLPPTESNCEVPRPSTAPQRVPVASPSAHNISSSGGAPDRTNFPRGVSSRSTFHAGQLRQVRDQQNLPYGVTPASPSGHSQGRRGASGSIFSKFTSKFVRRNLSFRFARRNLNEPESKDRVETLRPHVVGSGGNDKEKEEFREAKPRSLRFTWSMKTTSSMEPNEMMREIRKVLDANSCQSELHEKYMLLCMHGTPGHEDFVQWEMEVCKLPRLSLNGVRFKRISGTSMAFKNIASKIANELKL
Chain of Protein kinase C delta type (Homo sapiens) (Q05655 whole entry, looked up): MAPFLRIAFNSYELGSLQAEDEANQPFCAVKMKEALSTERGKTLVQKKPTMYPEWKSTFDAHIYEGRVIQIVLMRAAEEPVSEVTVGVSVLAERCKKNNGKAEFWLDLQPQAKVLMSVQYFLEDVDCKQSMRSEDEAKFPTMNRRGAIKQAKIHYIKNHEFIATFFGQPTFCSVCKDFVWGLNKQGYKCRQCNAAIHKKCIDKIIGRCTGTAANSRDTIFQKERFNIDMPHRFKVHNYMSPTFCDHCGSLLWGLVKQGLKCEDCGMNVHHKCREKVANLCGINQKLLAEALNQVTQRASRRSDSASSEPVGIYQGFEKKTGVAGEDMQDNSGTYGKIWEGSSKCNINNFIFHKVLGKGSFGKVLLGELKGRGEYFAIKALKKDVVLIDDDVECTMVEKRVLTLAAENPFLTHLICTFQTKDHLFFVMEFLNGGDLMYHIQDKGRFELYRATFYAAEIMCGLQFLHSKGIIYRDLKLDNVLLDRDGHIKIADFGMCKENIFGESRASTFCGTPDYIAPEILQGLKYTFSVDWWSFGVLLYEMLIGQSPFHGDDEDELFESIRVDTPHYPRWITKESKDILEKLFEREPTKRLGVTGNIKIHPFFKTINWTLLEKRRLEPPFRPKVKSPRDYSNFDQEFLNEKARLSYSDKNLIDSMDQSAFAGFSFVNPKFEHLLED

Q: What does the source list for `c1cc2c(N3CCNCC3)nc(-c3ccnc(NC4CCCCC4)c3)cc2cn1`?
A: AUC(0-t) at 8 h [1]: 0.19 µM·h; half-life [2]: 5.2 h; inhibition [3]: 11%; inhibition [4]: 80%; inhibition [5]: 1%; inhibition [6]: 82%; inhibition [7]: 83%; inhibition [8]: 5%; inhibition [9]: 51%; inhibition [10]: 34%

Q: With `N#Cc1cc(-c2ccnc(NC3CCCCC3)c2)nc(N2CCNCC2)c1` as the molecule, how does the IC50 [11] read?
A: The IC50 was 18 nM.

Q: And the EC50 [12]?
A: Its EC50 is 66 nM.

Q: What about the IC50 [13] of the same molecule?
A: Its IC50 is 130 nM.

Q: What about the Ratio (Caco-2) of the same molecule?
A: The Ratio was 0.44.
